# Laboratory results taken from ChEMBL document CHEMBL4689842, “EUbOPEN Chemogenomics Library wave 1” (2021).
# Experiments:
# HEK-293T = test: Multiplex assay against HEK293T; assay type: toxicity, cell-based; settings: human;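 as to Population Tubulin-Different-Phenotype (%): share of the cells with healthy nuclei that show this phenotype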
# Outline: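 Four dyes were applied at seeding to live cells: Hoechst33342, BioTracker Green Microtubule Cytoskeleton Dye, MitoTracker Red and Annexin V Alexa Fluor 680. Imaging after compound addition used a CQ1 microscope at 37°C and 5% CO2. CellPathfinder machine-learning gating then sorted cells into Hoechst high-intensity objects or normal cells, normal cells into healthy, pyknosed or fragmented nuclei, and pyknosed cells into mitotic or apoptotic, with tubulin, mitochondrial-mass and membrane-permeability phenotypes given as per cents of healthy-nucleus cells.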
# Fibroblast = test: Incucyte cell viability with human fibroblast; assay type: toxicity, cell-based; settings: 10 µM, compound concentration 10 uM; also: filed as whole numbers so only -1 and 0 and 1 occur
# [1] = 12 h, 1 µM, compound concentration 1 uM, replicate 1
# [2] = 12 h, 1 µM, compound concentration 1 uM, replicate 2
# [3] = 12 h, 10 µM, compound concentration 10 uM, replicate 1
# [4] = 12 h, 10 µM, compound concentration 10 uM, replicate 2
# [5] = 24 h, 1 µM, compound concentration 1 uM, replicate 1
# [6] = 24 h, 1 µM, compound concentration 1 uM, replicate 2
# [7] = 24 h, 10 µM, compound concentration 10 uM, replicate 1
# [8] = 24 h, 10 µM, compound concentration 10 uM, replicate 2
# [9] = 48 h, 1 µM, compound concentration 1 uM, replicate 1
# [10] = 48 h, 1 µM, compound concentration 1 uM, replicate 2
# [11] = 48 h, 10 µM, compound concentration 10 uM, replicate 1
# [12] = 48 h, 10 µM, compound concentration 10 uM, replicate 2
compound,measurement,setting,value
N#CCNC(=O)c1ccc(-c2ccnc(Nc3ccc(N4CCOCC4)cc3)n2)cc1 [MOMELOTINIB],Population Apoptotic (%),HEK-293T; [1],35%
same,Population Fragmented Nuclei (%),HEK-293T; [1],8%
same,Population Healthy Nuclei (%),HEK-293T; [1],53%
same,Population Hoechst High Intensity Objects (%),HEK-293T; [1],12%
same,Population Membrane Permeable-Phenotype (%),HEK-293T; [1],0%
same,Population Mitochondria Different-Phenotype (%),HEK-293T; [1],61%
same,Population Mitotic Cells (%),HEK-293T; [1],64%
same,Population Normal (%),HEK-293T; [1],87%
same,Population Pyknosed Nuclei (%),HEK-293T; [1],38%
same,Population Tubulin-Different-Phenotype (%),HEK-293T; [1],33%
same,Total Cell Count,HEK-293T; [1],303
same,Population Apoptotic (%),HEK-293T; [2],8%
same,Population Fragmented Nuclei (%),HEK-293T; [2],9%
same,Population Healthy Nuclei (%),HEK-293T; [2],52%
same,Population Hoechst High Intensity Objects (%),HEK-293T; [2],2%
same,Population Membrane Permeable-Phenotype (%),HEK-293T; [2],10%
same,Population Mitochondria Different-Phenotype (%),HEK-293T; [2],9%
same,Population Mitotic Cells (%),HEK-293T; [2],91%
same,Population Normal (%),HEK-293T; [2],97%
same,Population Tubulin-Different-Phenotype (%),HEK-293T; [2],21%
same,Total Cell Count,HEK-293T; [2],198
same,Population Apoptotic (%),HEK-293T; [3],32%
same,Population Fragmented Nuclei (%),HEK-293T; [3],6%
same,Population Healthy Nuclei (%),HEK-293T; [3],54%
same,Population Hoechst High Intensity Objects (%),HEK-293T; [3],6%
same,Population Membrane Permeable-Phenotype (%),HEK-293T; [3],4%
same,Population Mitochondria Different-Phenotype (%),HEK-293T; [3],70%
same,Population Mitotic Cells (%),HEK-293T; [3],67%
same,Population Normal (%),HEK-293T; [3],93%
same,Population Pyknosed Nuclei (%),HEK-293T; [3],38%
same,Population Tubulin-Different-Phenotype (%),HEK-293T; [3],62%
same,Total Cell Count,HEK-293T; [3],432
same,Population Apoptotic (%),HEK-293T; [4],10%
same,Population Fragmented Nuclei (%),HEK-293T; [4],9%
same,Population Healthy Nuclei (%),HEK-293T; [4],29%
same,Population Hoechst High Intensity Objects (%),HEK-293T; [4],5%
same,Population Membrane Permeable-Phenotype (%),HEK-293T; [4],11%
same,Population Mitochondria Different-Phenotype (%),HEK-293T; [4],21%
same,Population Mitotic Cells (%),HEK-293T; [4],89%
same,Population Normal (%),HEK-293T; [4],94%
same,Population Pyknosed Nuclei (%),HEK-293T; [4],60%
same,Population Tubulin-Different-Phenotype (%),HEK-293T; [4],42%
same,Total Cell Count,HEK-293T; [4],251
same,Population Apoptotic (%),HEK-293T; [5],38%
same,Population Fragmented Nuclei (%),HEK-293T; [5],9%
same,Population Healthy Nuclei (%),HEK-293T; [5],58%
same,Population Hoechst High Intensity Objects (%),HEK-293T; [5],9%
same,Population Membrane Permeable-Phenotype (%),HEK-293T; [5],1%
same,Population Mitochondria Different-Phenotype (%),HEK-293T; [5],44%
same,Population Mitotic Cells (%),HEK-293T; [5],62%
same,Population Normal (%),HEK-293T; [5],90%
same,Population Pyknosed Nuclei (%),HEK-293T; [5],31%
same,Population Tubulin-Different-Phenotype (%),HEK-293T; [5],34%
same,Total Cell Count,HEK-293T; [5],349
same,Population Apoptotic (%),HEK-293T; [6],10%
same,Population Fragmented Nuclei (%),HEK-293T; [6],10%
same,Population Healthy Nuclei (%),HEK-293T; [6],63%
same,Population Hoechst High Intensity Objects (%),HEK-293T; [6],1%
same,Population Membrane Permeable-Phenotype (%),HEK-293T; [6],14%
same,Population Mitochondria Different-Phenotype (%),HEK-293T; [6],9%
same,Population Mitotic Cells (%),HEK-293T; [6],89%
same,Population Normal (%),HEK-293T; [6],98%
same,Population Pyknosed Nuclei (%),HEK-293T; [6],26%
same,Population Tubulin-Different-Phenotype (%),HEK-293T; [6],18%
same,Total Cell Count,HEK-293T; [6],260
same,Population Apoptotic (%),HEK-293T; [7],31%
same,Population Fragmented Nuclei (%),HEK-293T; [7],5%
same,Population Healthy Nuclei (%),HEK-293T; [7],58%
same,Population Hoechst High Intensity Objects (%),HEK-293T; [7],6%
same,Population Membrane Permeable-Phenotype (%),HEK-293T; [7],3%
same,Population Mitochondria Different-Phenotype (%),HEK-293T; [7],71%
same,Population Mitotic Cells (%),HEK-293T; [7],68%
same,Population Normal (%),HEK-293T; [7],93%
same,Population Pyknosed Nuclei (%),HEK-293T; [7],36%
same,Population Tubulin-Different-Phenotype (%),HEK-293T; [7],88%
same,Total Cell Count,HEK-293T; [7],423
same,Population Apoptotic (%),HEK-293T; [8],17%
same,Population Fragmented Nuclei (%),HEK-293T; [8],9%
same,Population Healthy Nuclei (%),HEK-293T; [8],41%
same,Population Hoechst High Intensity Objects (%),HEK-293T; [8],4%
same,Population Membrane Permeable-Phenotype (%),HEK-293T; [8],15%
same,Population Mitochondria Different-Phenotype (%),HEK-293T; [8],25%
same,Population Mitotic Cells (%),HEK-293T; [8],82%
same,Population Normal (%),HEK-293T; [8],95%
same,Population Pyknosed Nuclei (%),HEK-293T; [8],49%
same,Population Tubulin-Different-Phenotype (%),HEK-293T; [8],78%
same,Total Cell Count,HEK-293T; [8],239
same,Population Apoptotic (%),HEK-293T; [9],43%
same,Population Fragmented Nuclei (%),HEK-293T; [9],19%
same,Population Healthy Nuclei (%),HEK-293T; [9],67%
same,Population Hoechst High Intensity Objects (%),HEK-293T; [9],4%
same,Population Membrane Permeable-Phenotype (%),HEK-293T; [9],3%
same,Population Mitochondria Different-Phenotype (%),HEK-293T; [9],16%
same,Population Mitotic Cells (%),HEK-293T; [9],56%
same,Population Normal (%),HEK-293T; [9],95%
same,Population Pyknosed Nuclei (%),HEK-293T; [9],13%
same,Population Tubulin-Different-Phenotype (%),HEK-293T; [9],15%
same,Total Cell Count,HEK-293T; [9],535
same,Population Apoptotic (%),HEK-293T; [10],14%
same,Population Fragmented Nuclei (%),HEK-293T; [10],13%
same,Population Healthy Nuclei (%),HEK-293T; [10],76%
same,Population Hoechst High Intensity Objects (%),HEK-293T; [10],3%
same,Population Membrane Permeable-Phenotype (%),HEK-293T; [10],13%
same,Population Mitochondria Different-Phenotype (%),HEK-293T; [10],5%
same,Population Mitotic Cells (%),HEK-293T; [10],85%
same,Population Normal (%),HEK-293T; [10],96%
same,Population Pyknosed Nuclei (%),HEK-293T; [10],9%
same,Population Tubulin-Different-Phenotype (%),HEK-293T; [10],20%
same,Total Cell Count,HEK-293T; [10],437
same,Population Apoptotic (%),HEK-293T; [11],37%
same,Population Fragmented Nuclei (%),HEK-293T; [11],18%
same,Population Healthy Nuclei (%),HEK-293T; [11],69%
same,Population Hoechst High Intensity Objects (%),HEK-293T; [11],8%
same,Population Membrane Permeable-Phenotype (%),HEK-293T; [11],2%
same,Population Mitochondria Different-Phenotype (%),HEK-293T; [11],46%
same,Population Mitotic Cells (%),HEK-293T; [11],62%
same,Population Normal (%),HEK-293T; [11],91%
same,Population Pyknosed Nuclei (%),HEK-293T; [11],11%
same,Population Tubulin-Different-Phenotype (%),HEK-293T; [11],79%
same,Total Cell Count,HEK-293T; [11],471
same,Population Apoptotic (%),HEK-293T; [12],27%
same,Population Fragmented Nuclei (%),HEK-293T; [12],14%
same,Population Healthy Nuclei (%),HEK-293T; [12],59%
same,Population Hoechst High Intensity Objects (%),HEK-293T; [12],4%
same,Population Membrane Permeable-Phenotype (%),HEK-293T; [12],13%
same,Population Mitochondria Different-Phenotype (%),HEK-293T; [12],24%
same,Population Mitotic Cells (%),HEK-293T; [12],72%
same,Population Normal (%),HEK-293T; [12],95%
same,Population Pyknosed Nuclei (%),HEK-293T; [12],25%
same,Population Tubulin-Different-Phenotype (%),HEK-293T; [12],74%
same,Total Cell Count,HEK-293T; [12],253
same,Growth Rate,"Fibroblast; 0 h, replicate number 2, timepoint 0 hours",0
same,Growth Rate,"Fibroblast; 24 h, replicate number 1, timepoint 24 hours",1
